In ChEMBL document CHEMBL1148324 (J Med Chem, 2004):

Experiments:
[1] = Selectivity expressed as the ratio of pEC50 (SLPD) and pEC50 (FSLPD); format: functional
[2] = target: T1, Sulfonylurea receptors; K-ATP channels (Homo sapiens, UniProt O60706+Q09428+Q14654+Q15842); assay: Evaluated for K-ATP activity as in vitro bladder relaxation in spontaneous Landrace pig detrusor strips (SLPD); format: functional, Sus scrofa; settings: target entry is the homologue from another species
Outline: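 Bladder strips taken near the trigonal region of Landrace pig bladder, contracting spontaneously (myogenic, no cholinergic component). Test agents added at increasing concentrations; the read-out is the reduction in area under the contraction curve.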

[3] = target: T1, Sulfonylurea receptors; K-ATP channels; assay: Evaluated for K-ATP activity in terms of stable twitch response through field-stimulated landrace pig detrusor assay; format: functional, Sus scrofa; settings: target entry is the homologue from another species
[4] = target: T1, Sulfonylurea receptors; K-ATP channels; assay: (§1) Evaluated for K-ATP activity in terms of change in membrane potential through guinea pig bladder assay; format: functional, Cavia porcellus; settings: target entry is the homologue from another species
[5] = target: Sulfonylurea receptors; K-ATP channels (UniProt Q14654+O60706+Q09428+Q15842); assay: as §1; format: functional, Cavia porcellus; settings: target entry is the homologue from another species
Sequence of Sulfonylurea receptors; K-ATP channels (UniProt Q14654+O60706+Q09428+Q15842) (Q14654 whole entry): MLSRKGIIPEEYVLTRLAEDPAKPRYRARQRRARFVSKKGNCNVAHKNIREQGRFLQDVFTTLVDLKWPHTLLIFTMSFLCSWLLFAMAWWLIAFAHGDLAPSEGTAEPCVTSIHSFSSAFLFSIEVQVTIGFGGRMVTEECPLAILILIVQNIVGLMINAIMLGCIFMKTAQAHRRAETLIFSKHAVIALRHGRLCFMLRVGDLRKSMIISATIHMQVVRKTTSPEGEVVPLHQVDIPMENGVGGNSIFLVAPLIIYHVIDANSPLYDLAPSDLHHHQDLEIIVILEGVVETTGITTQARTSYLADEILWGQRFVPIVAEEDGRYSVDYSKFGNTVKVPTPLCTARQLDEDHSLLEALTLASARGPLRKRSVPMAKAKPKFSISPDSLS
Sequence of Sulfonylurea receptors; K-ATP channels (UniProt Q14654+O60706+Q09428+Q15842) (O60706 whole entry): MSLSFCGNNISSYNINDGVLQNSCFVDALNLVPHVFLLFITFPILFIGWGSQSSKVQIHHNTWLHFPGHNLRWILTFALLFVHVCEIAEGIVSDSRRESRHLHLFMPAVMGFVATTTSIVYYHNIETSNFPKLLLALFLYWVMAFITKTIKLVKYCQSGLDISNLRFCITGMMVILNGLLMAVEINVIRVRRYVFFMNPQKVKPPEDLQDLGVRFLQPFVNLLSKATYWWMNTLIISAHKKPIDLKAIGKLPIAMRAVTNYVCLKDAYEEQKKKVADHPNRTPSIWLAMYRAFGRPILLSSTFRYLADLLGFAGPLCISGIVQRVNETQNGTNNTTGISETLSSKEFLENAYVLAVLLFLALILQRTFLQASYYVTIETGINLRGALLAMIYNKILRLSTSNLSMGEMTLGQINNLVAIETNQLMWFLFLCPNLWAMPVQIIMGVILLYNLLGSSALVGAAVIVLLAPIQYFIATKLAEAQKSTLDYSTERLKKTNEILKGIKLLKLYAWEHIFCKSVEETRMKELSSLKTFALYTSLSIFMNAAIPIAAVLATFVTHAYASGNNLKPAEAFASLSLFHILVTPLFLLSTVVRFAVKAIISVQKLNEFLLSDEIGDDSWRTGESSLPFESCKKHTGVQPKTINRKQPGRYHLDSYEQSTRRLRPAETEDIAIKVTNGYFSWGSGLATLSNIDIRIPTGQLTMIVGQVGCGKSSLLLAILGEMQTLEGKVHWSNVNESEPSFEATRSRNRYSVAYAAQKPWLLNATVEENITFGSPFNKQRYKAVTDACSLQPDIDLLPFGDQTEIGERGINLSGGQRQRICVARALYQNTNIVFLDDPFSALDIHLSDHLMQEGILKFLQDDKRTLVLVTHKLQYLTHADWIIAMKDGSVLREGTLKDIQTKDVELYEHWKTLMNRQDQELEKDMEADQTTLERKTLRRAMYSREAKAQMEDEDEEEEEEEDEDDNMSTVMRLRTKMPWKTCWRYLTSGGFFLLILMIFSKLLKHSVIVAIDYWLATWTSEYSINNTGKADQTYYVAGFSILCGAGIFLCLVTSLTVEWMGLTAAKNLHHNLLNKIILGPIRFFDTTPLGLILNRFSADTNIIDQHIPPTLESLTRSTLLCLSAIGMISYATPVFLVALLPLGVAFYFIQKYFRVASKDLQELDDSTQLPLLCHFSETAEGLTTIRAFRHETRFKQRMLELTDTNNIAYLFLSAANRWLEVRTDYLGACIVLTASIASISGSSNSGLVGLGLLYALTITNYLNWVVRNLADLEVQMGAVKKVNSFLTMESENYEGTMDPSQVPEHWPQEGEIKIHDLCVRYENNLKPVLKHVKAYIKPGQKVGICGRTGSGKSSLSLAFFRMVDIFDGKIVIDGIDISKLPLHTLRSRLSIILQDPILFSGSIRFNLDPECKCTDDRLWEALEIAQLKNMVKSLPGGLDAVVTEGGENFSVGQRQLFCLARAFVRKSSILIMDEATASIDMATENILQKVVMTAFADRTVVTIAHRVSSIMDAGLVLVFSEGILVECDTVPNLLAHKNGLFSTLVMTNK
Sequence of Sulfonylurea receptors; K-ATP channels (UniProt Q14654+O60706+Q09428+Q15842) (Q09428 whole entry): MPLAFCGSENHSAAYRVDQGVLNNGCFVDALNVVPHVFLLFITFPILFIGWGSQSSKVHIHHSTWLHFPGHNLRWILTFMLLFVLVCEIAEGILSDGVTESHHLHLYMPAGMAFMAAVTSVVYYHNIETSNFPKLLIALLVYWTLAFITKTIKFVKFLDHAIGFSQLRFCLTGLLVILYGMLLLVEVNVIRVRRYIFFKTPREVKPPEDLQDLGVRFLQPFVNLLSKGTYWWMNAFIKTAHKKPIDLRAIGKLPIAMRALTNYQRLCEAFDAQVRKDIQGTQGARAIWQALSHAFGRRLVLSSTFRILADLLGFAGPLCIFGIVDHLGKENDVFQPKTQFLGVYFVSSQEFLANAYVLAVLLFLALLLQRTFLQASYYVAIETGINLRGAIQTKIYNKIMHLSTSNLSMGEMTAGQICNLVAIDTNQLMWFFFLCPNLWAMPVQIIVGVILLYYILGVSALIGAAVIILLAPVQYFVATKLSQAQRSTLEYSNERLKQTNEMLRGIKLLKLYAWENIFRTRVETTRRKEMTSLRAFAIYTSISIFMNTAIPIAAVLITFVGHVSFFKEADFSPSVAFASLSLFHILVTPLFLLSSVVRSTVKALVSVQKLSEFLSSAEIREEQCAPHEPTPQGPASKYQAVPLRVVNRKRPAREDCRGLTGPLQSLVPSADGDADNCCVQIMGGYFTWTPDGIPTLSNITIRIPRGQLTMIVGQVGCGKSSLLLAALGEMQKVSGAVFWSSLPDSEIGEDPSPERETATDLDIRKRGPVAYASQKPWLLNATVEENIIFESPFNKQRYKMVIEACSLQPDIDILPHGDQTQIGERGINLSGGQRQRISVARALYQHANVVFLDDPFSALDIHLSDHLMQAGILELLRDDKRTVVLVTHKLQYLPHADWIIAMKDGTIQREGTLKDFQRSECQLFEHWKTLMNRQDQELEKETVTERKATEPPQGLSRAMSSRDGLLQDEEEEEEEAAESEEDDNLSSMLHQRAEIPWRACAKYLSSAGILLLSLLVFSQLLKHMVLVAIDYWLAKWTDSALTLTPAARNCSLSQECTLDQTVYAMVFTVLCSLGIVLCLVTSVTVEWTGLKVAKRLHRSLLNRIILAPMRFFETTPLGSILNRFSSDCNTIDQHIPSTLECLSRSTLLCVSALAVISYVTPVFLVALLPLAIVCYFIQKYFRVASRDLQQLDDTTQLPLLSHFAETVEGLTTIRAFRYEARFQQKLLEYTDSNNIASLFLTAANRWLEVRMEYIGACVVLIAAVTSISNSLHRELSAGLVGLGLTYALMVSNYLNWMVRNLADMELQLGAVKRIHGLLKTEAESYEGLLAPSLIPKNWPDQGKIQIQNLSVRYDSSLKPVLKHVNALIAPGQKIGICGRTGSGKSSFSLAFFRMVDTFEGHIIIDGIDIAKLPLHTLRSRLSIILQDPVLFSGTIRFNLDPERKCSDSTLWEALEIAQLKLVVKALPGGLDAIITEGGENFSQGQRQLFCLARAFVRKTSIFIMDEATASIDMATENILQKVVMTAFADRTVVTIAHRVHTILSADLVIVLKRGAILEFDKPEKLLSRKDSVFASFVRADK
Sequence of Sulfonylurea receptors; K-ATP channels (UniProt Q14654+O60706+Q09428+Q15842) (Q15842 whole entry): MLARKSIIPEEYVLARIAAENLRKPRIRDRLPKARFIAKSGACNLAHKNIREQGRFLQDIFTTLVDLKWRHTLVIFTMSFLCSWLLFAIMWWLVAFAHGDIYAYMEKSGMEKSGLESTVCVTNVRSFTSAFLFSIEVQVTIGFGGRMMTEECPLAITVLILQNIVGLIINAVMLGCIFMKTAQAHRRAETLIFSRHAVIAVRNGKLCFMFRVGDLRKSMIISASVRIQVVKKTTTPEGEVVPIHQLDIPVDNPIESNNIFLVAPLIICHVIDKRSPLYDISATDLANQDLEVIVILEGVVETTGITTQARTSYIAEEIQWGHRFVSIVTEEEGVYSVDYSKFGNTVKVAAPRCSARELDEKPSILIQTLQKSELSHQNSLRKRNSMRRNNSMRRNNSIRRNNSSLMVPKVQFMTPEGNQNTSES

[6] = target: T1, Sulfonylurea receptors; K-ATP channels; assay: Evaluated for K-ATP activity as stable twitch response through field-stimulated landrace pig detrusor assay (FSLPD); format: functional, Sus scrofa; settings: target entry is the homologue from another species
Sus scrofa [7] = species on record: Sus scrofa; assay: Evaluated for change in mean arterial pressure from baseline at a plasma concentration of 24 nM in pigs; format: functional
Outline: (§2)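 Conscious female Landrace/Yorkshire swine (~12 weeks, 14–20 kg), urethra obstructed with a 7.5 mm silver omega ring, telemeterized, held in a restraint cage with ear venous catheters. After a 30 min baseline, increasing doses are given i.v. (3 min infusion) at 30 min intervals. Plasma is sampled 15 min after each dose for LC/MS. MAP and HR are averaged in 5 min bins over each 30 min period, expressed as % change from baseline; n = 2–4.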

Sus scrofa [8] = species on record: Sus scrofa; assay: Evaluated for change in mean arterial pressure from baseline at a plasma concentration of 1.9 nM in pigs; format: functional; outline: as §2
Sus scrofa [9] = species on record: Sus scrofa; assay: Evaluated for change in heart rate from baseline at a plasma concentration of 95 nM in pigs; format: functional; outline: as §2
Sus scrofa [10] = species on record: Sus scrofa; assay: Evaluated for change in heart rate from baseline at a plasma concentration of 24 nM in pigs; format: functional; outline: as §2
Sus scrofa [11] = species on record: Sus scrofa; assay: Evaluated for change in mean arterial pressure from baseline at a plasma concentration of 95 nM in pigs; format: functional; outline: as §2
Sus scrofa [12] = species on record: Sus scrofa; assay: Evaluated for change in heart rate from baseline at a plasma concentration of 1.9 nM in pigs; format: functional; outline: as §2
Sus scrofa [13] = species on record: Sus scrofa; assay: Evaluated for change in heart rate from baseline at a plasma concentration of 167 nM in pigs; format: functional; outline: as §2
Sus scrofa [14] = species on record: Sus scrofa; assay: Evaluated for change in mean arterial pressure from baseline at a plasma concentration of 44 nM in pigs; format: functional; outline: as §2
Sus scrofa [15] = species on record: Sus scrofa; assay: Evaluated for change in heart rate from baseline at a plasma concentration of 44 nM in pigs; format: functional; outline: as §2
Sus scrofa [16] = species on record: Sus scrofa; assay: Evaluated for change in mean arterial pressure from baseline at a plasma concentration of 167 nM in pigs; format: functional; outline: as §2
Sus scrofa [17] = species on record: Sus scrofa; assay: Evaluated for change in heart rate from baseline at a plasma concentration of 12 nM in pigs; format: functional; outline: as §2
Sus scrofa [18] = species on record: Sus scrofa; assay: Evaluated for change in mean arterial pressure from baseline at a plasma concentration of 12 nM in pigs; format: functional; outline: as §2

Compound | EC50 [3] [nM] | EC50 [4] [nM] | further results
CCc1cc(C#N)ccc1Nc1c(N[C@H](C)C(C)(C)C)c(=O)c1=O | 676 | 251 | Selectivity [1]: 6.6; EC50 [2]: 102 nM
O=C1CCC2=C1C(c1ccc([N+](=O)[O-])s1)C1=C(CCS1(=O)=O)N2 (stereo not drawn) | 479 |  | Log EC50 [5]: -6.82
N#Cc1cc(C2C3=C(CCC3=O)NC3=C2S(=O)(=O)CC3)ccn1 (stereo not drawn) |  | 3160 | 
O=C1CCCC2=C1[C@@H](c1ccc(F)c(Br)c1)C1=C(CCS1(=O)=O)N2 |  | 43.7 | EC50 [6]: 69.2 nM; Selectivity [1]: 5.5; EC50 [2]: 12.6 nM
O=C1CCC2=C1[C@@H](c1ccc(F)c(Br)c1)C1=C(CCS1(=O)=O)N2 | 30.9 | 33.1 | 
CSc1cc([C@H]2C3=C(CCCC3=O)NC3=C2S(=O)(=O)CC3)ccc1F |  | 2570 | 
N#Cc1cccc(C2C3=C(CCCC3=O)NC3=C2C(=O)CCC3)c1 | 9770 |  | 
O=C1CCCC2=C1[C@H](c1ccc(F)c(F)c1)C1=C(CCS1(=O)=O)N2 |  | 2040 | 
CC1(C)CCC2=C(C1=O)[C@H](c1ccc(F)c(Br)c1)C1=C(CCS1(=O)=O)N2 | 5620 | 83.2 | 
O=C1CCC2=C1[C@H](c1ccc(F)c(Br)c1)C1=C(CCS1(=O)=O)N2 | 339 | 575 | 
CC(=O)C1=C(C)NC2=C(C1c1ccc(F)c(Br)c1)S(=O)(=O)CCC2 (stereo not drawn) | 794 | 214 | 
O=C1CCCC2=C1[C@H](c1ccc(Cl)c(F)c1)C1=C(CCS1(=O)=O)N2 |  | 1320 | 
O=C1CCCC2=C1[C@H](c1cccc(Br)c1)C1=C(CCS1(=O)=O)N2 |  | 1510 | 
O=C1CCCC2=C1[C@H](c1ccc(C(F)(F)F)c(Br)c1)C1=C(CCS1(=O)=O)N2 | 9550 | 219 | 
O=C1CCCC2=C1[C@H](c1ccc(F)c(-c3ccccc3)c1)C1=C(CCS1(=O)=O)N2 |  | 12000 | 
CC1(C)CCC(=O)C2=C1NC1=C([C@@H]2c2ccc(F)c(Br)c2)S(=O)(=O)CC1 |  | > 10000 | 
C=Cc1cc([C@H]2C3=C(CCCC3=O)NC3=C2S(=O)(=O)CC3)ccc1F | 2450 | 1350 | 
CC1(C)CC(=O)C2=C(C1)NC1=C([C@@H]2c2ccc(F)c(Br)c2)S(=O)(=O)CC1 |  | 17800 | 
O=C1CCC2=C1C(c1csc([N+](=O)[O-])c1)C1=C(CCS1(=O)=O)N2 (stereo not drawn) | 661 | 240 | 
Cc1ccc([C@H]2C3=C(CCCC3=O)NC3=C2S(=O)(=O)CC3)cc1Br | 110 | 182 | 
CC1=C(C(=O)O)C(c2ccc(F)c(Br)c2)C2=C(CCS2(=O)=O)N1 (stereo not drawn) | 8710 | 1820 | 
N#Cc1cc([C@H]2C3=C(CCCC3=O)NC3=C2S(=O)(=O)CC3)ccc1F |  | 468 | 
O=C1CCCC2=C1C(c1ccc(F)c(Br)c1)C1=C(CCCS1(=O)=O)N2 (stereo in doubt; 17(-)) | 363 | 38 | 

Compound | EC50 [3] [nM] | EC50 [4] [nM] | further results
O=C1CCCC2=C1[C@H](c1ccc3nsnc3c1)C1=C(CCS1(=O)=O)N2 |  | 2400 | 
O=C1CCCC2=C1[C@H](c1ccc(F)c(-c3ccco3)c1)C1=C(CCS1(=O)=O)N2 | 1700 | 214 | 
O=C1CCCC2=C1[C@H](c1ccc(F)c(Br)c1)C1=C(CCS1(=O)=O)N2 | 234 | 123 | Delta MAP (Sus scrofa [7]): -6.9%; Delta MAP (Sus scrofa [8]): -5.4%; Delta HR (Sus scrofa [9]): 56%; Delta HR (Sus scrofa [10]): 3.5%; Delta MAP (Sus scrofa [11]): -27%; Selectivity [1]: 10; Delta HR (Sus scrofa [12]): 6.2%; EC50 [2]: 22.9 nM
O=C1CCCC2=C1[C@H](c1ccc3nonc3c1)C1=C(CCS1(=O)=O)N2 | 2340 | 214 | 
Cc1ccc([C@H]2C3=C(CCCC3=O)NC3=C2S(=O)(=O)CC3)cc1[N+](=O)[O-] | 537 | 282 | 
CCc1ccc([C@H]2C3=C(CCCC3=O)NC3=C2S(=O)(=O)CC3)cc1[N+](=O)[O-] |  | 2290 | 
CC1=C(C#N)C(c2ccc(F)c(Br)c2)C2=C(CCS2(=O)=O)N1 (stereo not drawn) |  | 27.5 | 
O=S1(=O)CCC2=C1C(c1ccc(F)c(Br)c1)C=C(C(F)(F)F)N2 (stereo not drawn) | 2240 | 447 | 
Cc1ccc([C@H]2C3=C(CCCC3=O)NC3=C2S(=O)(=O)CC3)cc1I | 309 | 21.9 | 
O=C1CCCC2=C1[C@H](c1ccc(F)c(Cl)c1)C1=C(CCS1(=O)=O)N2 | 214 | 138 | 
O=C1CCC2=C1C(c1ccc(Br)s1)C1=C(CCS1(=O)=O)N2 (stereo not drawn) |  | 1860 | 
CC1(C)CC(=O)C2=C(C1)NC1=C([C@H]2c2ccc(F)c(Br)c2)S(=O)(=O)CC1 |  | 7080 | 
Cc1cc([C@H]2C3=C(CCCC3=O)NC3=C2S(=O)(=O)CC3)ccc1F |  | 2820 | 
O=C1CCCC2=C1[C@H](c1ccc(Cl)c(Br)c1)C1=C(CCS1(=O)=O)N2 | 724 | 25.7 | 
O=C1CCCC2=C1C(c1ccc(F)c(Br)c1)C1=C(CCCCS1(=O)=O)N2 (stereo not drawn) |  | 3310 | 
O=S1(=O)CCCC2=C1C(c1ccc(F)c(Br)c1)C1=C(CCCS1(=O)=O)N2 | 11700 | 3160 | 
CCC(C)(C)NC(=NC#N)Nc1cccnc1 | 85.1 | 44.7 | EC50 [2]: 21.9 nM
CC1(C)Oc2ccc(C#N)cc2[C@H](N2CCCC2=O)[C@H]1O (single isomer, unassigned) [(-)-CROMAKALIM] |  |  | Delta HR (Sus scrofa [13]): 47%; Delta MAP (Sus scrofa [14]): -12%; Delta HR (Sus scrofa [15]): 38%; Delta MAP (Sus scrofa [16]): -33%; Delta HR (Sus scrofa [17]): 13%; Delta MAP (Sus scrofa [18]): -6.3%
O=C1CCCC2=C1[C@H](c1ccc(F)c(I)c1)C1=C(CCS1(=O)=O)N2 | 447 | 28.2 | 
Cc1ccc([C@H]2C3=C(CCCC3=O)NC3=C2S(=O)(=O)CC3)cc1S(C)(=O)=O |  | > 10000 | 
O=C1CCC2=C1C(c1cncc([N+](=O)[O-])c1)C1=C(CCS1(=O)=O)N2 (stereo not drawn) |  | > 10000 | 
O=C1CCCC2=C1[C@H](c1ccc(F)c(-c3cccnc3)c1)C1=C(CCS1(=O)=O)N2 |  | > 10000 | 
CC1(C)CCC2=C(C1=O)[C@@H](c1ccc(F)c(Br)c1)C1=C(CCS1(=O)=O)N2 | 977 | 107 | 

Compound | EC50 [3] [nM] | EC50 [4] [nM] | further results
O=C1CCC2=C1C(c1ccc(F)c(Br)c1)C1=C(CCCCS1(=O)=O)N2 (stereo not drawn) | 11700 | 2240 | 
O=C1CCCC2=C1[C@H](c1ccc(Br)cc1)C1=C(CCS1(=O)=O)N2 |  | > 10000 | 
O=C1CCCC2=C1[C@H](c1cc(Cl)c(Cl)cc1CO)C1=C(CCS1(=O)=O)N2 |  | 61700 | 
O=C1CCC2=C1[C@H](c1ccc(F)c(Br)c1)C1=C(CCCS1(=O)=O)N2 | 26300 | 14800 | 
CCOC(=O)C1=C(C)NC2=C(C1c1ccc(F)c(Br)c1)S(=O)(=O)CC2 (stereo not drawn) |  | 501 | 
O=C1CCCC2=C1C(c1ccc(F)c(Br)c1)C1=C(CCCS1(=O)=O)N2 (single isomer, unassigned; (+)) | 6760 | 1200 | 
O=S1(=O)CCC2=C1C(c1ccc(F)c(Br)c1)C1=C(CCS1(=O)=O)N2 | 269 | 339 | 
N#Cc1cccc(C2C3=C(CCC3=O)NC3=C2S(=O)(=O)CC3)n1 (stereo not drawn) |  | > 10000 | 
O=C1CCCC2=C1[C@H](c1ccc(Cl)c(Cl)c1)C1=C(CCS1(=O)=O)N2 | 331 | 269 | 
CCOC(=O)C1=C(C(F)(F)F)NC2=C(C1c1ccc(F)c(Br)c1)S(=O)(=O)CC2 (stereo not drawn) |  | > 10000 | 
COC(=O)C1=C(C)NC2=C(C1c1ccc(F)c(Br)c1)S(=O)(=O)CC2 (stereo not drawn) |  | 53.7 | 
O=C1CCC2=C1[C@@H](c1ccc(F)c(Br)c1)C1=C(CCCS1(=O)=O)N2 | 282 | 52.5 | 
O=C1CCCC2=C1[C@H](c1cc(Br)ccc1O)C1=C(CCS1(=O)=O)N2 | 20400 | 575 | 
O=C1CCCC2=C1[C@H](c1cc(Br)c(F)cc1O)C1=C(CCS1(=O)=O)N2 | 676 | 209 | 
CC(=O)c1cc([C@H]2C3=C(CCCC3=O)NC3=C2S(=O)(=O)CC3)ccc1F |  | 1050 | 
O=C1CCC2=C1C(c1cc(Br)cs1)C1=C(CCS1(=O)=O)N2 (stereo not drawn) |  | 741 | 
CC1(C)CCC(=O)C2=C1NC1=C([C@H]2c2ccc(F)c(Br)c2)S(=O)(=O)CC1 | 2690 | 631 | 
O=C1CCCC2=C1[C@H](c1ccc(F)c(C(F)(F)F)c1)C1=C(CCS1(=O)=O)N2 | 977 | 155 | 
N#Cc1cccc([C@H]2C3=C(CCCC3=O)NC3=C2S(=O)(=O)CC3)c1 | 12900 | 5890 | 
N#Cc1ccnc(C2C3=C(CCC3=O)NC3=C2S(=O)(=O)CC3)c1 (stereo not drawn) |  | > 10000 | 
O=C1CCCC2=C1[C@H](c1ccc(Br)c(Br)c1)C1=C(CCS1(=O)=O)N2 | 537 | 55 | 
O=C1CCCC2=C1[C@H](c1ccc(F)c(-c3cccs3)c1)C1=C(CCS1(=O)=O)N2 |  | > 10000 | 
